How the values were obtained:
[1] = folding enthalpy; higher = less favourable; fluorescence melt of hairpins on a sequencing array, two-state fit; conditions: sodium 0.088 M
Summary of the method: (§1)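 On a sequenced MiSeq flow cell, library hairpins with annealed Cy3 and quencher oligos were imaged for Cy3 fluorescence in 2.5 °C steps up to 60 °C, in 50 mM Na-HEPES pH 8.0, 25 mM NaCl. Normalisation used pre-quench Cy3 and control constructs. Bootstrapped two-state fits gave melting temperature and folding enthalpy, combined by inverse variance across four replicates and with fitted temperatures raised by 9.35 °C to match UV melts.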

[2] = melting temperature; fluorescence melt of hairpins on a sequencing array, two-state fit, raised by 9.35 °C to match UV melts; conditions: sodium 0.088 M
Summary of the method: as §1

GCACCCGGAAACAGGTGC (((((.(....).)))))
folding enthalpy [1]: -34.6 kcal/mol | Tm [2]: 52.4 °C

GCACCCGGAAACGGGTAC (.(((((....))))).)
folding enthalpy [1]: -12.7 kcal/mol | Tm [2]: 45.1 °C

GCACCGCGAAAGCAGCGC ((.(.((....)).).))
folding enthalpy [1]: -18.2 kcal/mol | Tm [2]: 46.5 °C

GCACCGCGAAAGCAGTGC ((((.((....)).))))
folding enthalpy [1]: -25.6 kcal/mol | Tm [2]: 65 °C

GCACCGCGAAAGCCGGGC ((.(.((....)).).))
folding enthalpy [1]: -20.6 kcal/mol | Tm [2]: 54.5 °C

GCACCGGGAAACCGATGC (((.(((....))).)))
folding enthalpy [1]: -25.2 kcal/mol | Tm [2]: 50.6 °C

GCACCGTCGAAAGACTGC (((..(((....))))))
folding enthalpy [1]: -17.7 kcal/mol | Tm [2]: 35.9 °C

GCACGAGCGAAAGCTTGC (((..(((....))))))
folding enthalpy [1]: -11.3 kcal/mol | Tm [2]: 41 °C

GCACGAGGAAACTCATGC (((.(((....))).)))
folding enthalpy [1]: -28.8 kcal/mol | Tm [2]: 41.2 °C

GCACGAGGAAACTCGCAC (..((((....))))..)
folding enthalpy [1]: -8.67 kcal/mol | Tm [2]: 25.5 °C

GCACGAGGAAACTTGTGC ((((.((....)).))))
folding enthalpy [1]: -43.5 kcal/mol | Tm [2]: 54.5 °C

GCACGATCGAAAGATTGC (((..(((....))))))
folding enthalpy [1]: -18.7 kcal/mol | Tm [2]: 31.7 °C

GCACGCGGAAACACGTGC (((((.(....).)))))
folding enthalpy [1]: -51.2 kcal/mol | Tm [2]: 57.1 °C

GCACGCGGAAACGTGTGC ((((.((....)).))))
folding enthalpy [1]: -46 kcal/mol | Tm [2]: 66.7 °C

GCACGCTCGAAAGAGTGC (((..(((....))))))
folding enthalpy [1]: -20.9 kcal/mol | Tm [2]: 50.2 °C

GCACGGCGAAAGCAGAGC ((.(.((....)).).))
folding enthalpy [1]: -20 kcal/mol | Tm [2]: 53 °C

GCACGGCGAAAGCAGGGC ((.(.((....)).).))
folding enthalpy [1]: -36 kcal/mol | Tm [2]: 65.8 °C

GCACGGCGAAAGCCTGC (((.(((....))))))
folding enthalpy [1]: -18.1 kcal/mol | Tm [2]: 58.7 °C

GCACGGCGAAAGCGCTGC (((..((....))..)))
folding enthalpy [1]: -17.5 kcal/mol | Tm [2]: 52 °C

GCACGGCGAAAGCTGAGC ((.(.((....)).).))
folding enthalpy [1]: -19 kcal/mol | Tm [2]: 55.8 °C

GCACGGCGAAAGCTGGGC ((.(.((....)).).))
folding enthalpy [1]: -31.5 kcal/mol | Tm [2]: 67.5 °C

GCACGGGGAAACCCGCAC (..((((....))))..)
folding enthalpy [1]: -9.35 kcal/mol | Tm [2]: 25.2 °C

GCACTACGAAAGTATTGC (((.(((....))).)))
folding enthalpy [1]: -31.2 kcal/mol | Tm [2]: 45.9 °C

GCACTCCGAAAGGAATGC (((.(((....))).)))
folding enthalpy [1]: -38.6 kcal/mol | Tm [2]: 51.1 °C

GCACTCCGAAAGGACTGC (((.(((....))).)))
folding enthalpy [1]: -18.5 kcal/mol | Tm [2]: 40.4 °C

GCACTCGAAAGAGAGTGC ((((((....)))..)))
folding enthalpy [1]: -38.7 kcal/mol | Tm [2]: 59.9 °C

GCACTCGAAAGAGCGTGC ((((((....)))..)))
folding enthalpy [1]: -25.9 kcal/mol | Tm [2]: 43.2 °C

GCACTCGAAAGAGCTGC ((((((....))).)))
folding enthalpy [1]: -28.3 kcal/mol | Tm [2]: 48.1 °C

GCACTCGAAAGAGCTTGC ((((((....)))..)))
folding enthalpy [1]: -19.1 kcal/mol | Tm [2]: 36.6 °C

GCACTCGAAAGAGGTTGC ((((((....)))..)))
folding enthalpy [1]: -18.6 kcal/mol | Tm [2]: 37.6 °C

GCACTCGAAAGAGTTTGC ((((((....)))..)))
folding enthalpy [1]: -17.5 kcal/mol | Tm [2]: 35.9 °C

GCACTGCGAAAGCAACGC ((..(((....)))..))
folding enthalpy [1]: -14.2 kcal/mol | Tm [2]: 36.2 °C

GCACTGCGAAAGCACGGC ((..(((....)))..))
folding enthalpy [1]: -17.6 kcal/mol | Tm [2]: 38.4 °C

GCACTGCGAAAGCCATGC (((..((....))..)))
folding enthalpy [1]: -14.7 kcal/mol | Tm [2]: 38.1 °C

GCACTGCGAAAGCTGGGC ((.(.((....)).).))
folding enthalpy [1]: -36.6 kcal/mol | Tm [2]: 64.3 °C

GCACTGGGAAACCAGTAC (.(((((....))))).)
folding enthalpy [1]: -14.9 kcal/mol | Tm [2]: 38.1 °C

GCACTGGGAAACTAGTGC (((((.(....).)))))
folding enthalpy [1]: -38.9 kcal/mol | Tm [2]: 53.2 °C

GCACTGGGAAACTGGTGC ((((..(....)..))))
folding enthalpy [1]: -33 kcal/mol | Tm [2]: 48.8 °C

GCACTTCGAAAGAATTGC (((.(((....))).)))
folding enthalpy [1]: -31.6 kcal/mol | Tm [2]: 42.6 °C

GCACTTGAAAAAGTGC ((((((....))))))
folding enthalpy [1]: -41.2 kcal/mol | Tm [2]: 61.2 °C

GCACTTGGAAACAAGTAC (.(((((....))))).)
folding enthalpy [1]: -19.3 kcal/mol | Tm [2]: 37.9 °C

GCACTTTCGAAAGAATGC (((..(((....))))))
folding enthalpy [1]: -14.6 kcal/mol | Tm [2]: 33.2 °C

GCAGAAACGAAAGTTTGC (((..(((....))))))
folding enthalpy [1]: -20.3 kcal/mol | Tm [2]: 35.7 °C

GCAGAACGAAAGTTGTGC (((.(((....))).)))
folding enthalpy [1]: -32.1 kcal/mol | Tm [2]: 55.4 °C

GCAGAAGGAAACTTCTAC (.(((((....))))).)
folding enthalpy [1]: -11.7 kcal/mol | Tm [2]: 27.8 °C

GCAGAAGGAAACTTCTGC (((((((....)))))))
folding enthalpy [1]: -44.4 kcal/mol | Tm [2]: 60.7 °C

GCAGACGGAAACGTTTGC (((.(((....))).)))
folding enthalpy [1]: -46.1 kcal/mol | Tm [2]: 53.8 °C

GCAGAGCGAAAGCCCCGC ((.(.((....)).).))
folding enthalpy [1]: -10.1 kcal/mol | Tm [2]: 36.9 °C

GCAGAGCGAAAGCCCTGC ((((.((....)).))))
folding enthalpy [1]: -29.1 kcal/mol | Tm [2]: 63.2 °C

GCAGAGCGAAAGCTAAGC ((..(((....)))..))
folding enthalpy [1]: -15.1 kcal/mol | Tm [2]: 43.8 °C

GCAGAGCGAAAGCTACGC ((..(((....)))..))
folding enthalpy [1]: -13.9 kcal/mol | Tm [2]: 47.2 °C

GCAGAGCGAAAGCTGAGC ((..(((....)))..))
folding enthalpy [1]: -11.8 kcal/mol | Tm [2]: 43.1 °C

GCAGAGCGAAAGCTGCGC ((..(((....)))..))
folding enthalpy [1]: -21 kcal/mol | Tm [2]: 61.3 °C

GCAGAGCGAAAGCTGGGC ((..(((....)))..))
folding enthalpy [1]: -19.6 kcal/mol | Tm [2]: 50.7 °C

GCAGAGCGAAAGCTGTGC (((.(((....))).)))
folding enthalpy [1]: -44.2 kcal/mol | Tm [2]: 59 °C

GCAGAGGGAAACCTTTGC (((.(((....))).)))
folding enthalpy [1]: -32.9 kcal/mol | Tm [2]: 45.2 °C

GCAGAGGGAAACTTCTGC (((((.(....).)))))
folding enthalpy [1]: -35 kcal/mol | Tm [2]: 48 °C

GCAGATCGAAAGATGTGC (((.(((....))).)))
folding enthalpy [1]: -35.1 kcal/mol | Tm [2]: 53.6 °C

GCAGATCGAAAGATTGC (((.(((....))))))
folding enthalpy [1]: -23.1 kcal/mol | Tm [2]: 44.1 °C

GCAGATGGAAACATCCGC ((.((((....)))).))
folding enthalpy [1]: -23.9 kcal/mol | Tm [2]: 42.5 °C

GCAGCACCGAAAGGTTGC (((..(((....))))))
folding enthalpy [1]: -14 kcal/mol | Tm [2]: 43.9 °C

GCAGCAGGAAACCACTGC ((((..(....)..))))
folding enthalpy [1]: -18.8 kcal/mol | Tm [2]: 34.7 °C

GCAGCCGAAAGGCCCTGC ((((((....)))..)))
folding enthalpy [1]: -12.5 kcal/mol | Tm [2]: 34.8 °C

GCAGCCGAAAGGCGGTGC ((((((....)))..)))
folding enthalpy [1]: -15 kcal/mol | Tm [2]: 57.1 °C

GCAGCCGGAAACGGCCAC (..((((....))))..)
folding enthalpy [1]: -9.09 kcal/mol | Tm [2]: 36.2 °C

GCAGCGCGAAAGCACGGC ((.(.((....)).).))
folding enthalpy [1]: -22.9 kcal/mol | Tm [2]: 53.9 °C

GCAGCGCGAAAGCCCCGC ((.(.((....)).).))
folding enthalpy [1]: -9.42 kcal/mol | Tm [2]: 37 °C

GCAGCGCGAAAGCGAGGC ((..(((....)))..))
folding enthalpy [1]: -19.2 kcal/mol | Tm [2]: 63.8 °C

GCAGCGCGAAAGCGGAGC ((..(((....)))..))
folding enthalpy [1]: -17.7 kcal/mol | Tm [2]: 56 °C

GCAGCGCGAAAGCGTGC (((.(((....))))))
folding enthalpy [1]: -14 kcal/mol | Tm [2]: 62.2 °C

GCAGCGCGAAAGCTCTGC ((((.((....)).))))
folding enthalpy [1]: -31.9 kcal/mol | Tm [2]: 62 °C

GCAGCGCGAAAGCTGTGC (((..((....))..)))
folding enthalpy [1]: -18.8 kcal/mol | Tm [2]: 44.8 °C

GCAGCGGGAAACCGCCAC (..((((....))))..)
folding enthalpy [1]: -8.97 kcal/mol | Tm [2]: 29.8 °C

GCAGCTGGAAACAGCCAC (..((((....))))..)
folding enthalpy [1]: -10.6 kcal/mol | Tm [2]: 31 °C

GCAGGACCGAAAGGTTGC (((..(((....))))))
folding enthalpy [1]: -20.7 kcal/mol | Tm [2]: 44.8 °C

GCAGGACGAAAGTCTTGC (((.(((....))).)))
folding enthalpy [1]: -41.5 kcal/mol | Tm [2]: 58.5 °C

GCAGGAGGAAACTTCTGC ((((.((....)).))))
folding enthalpy [1]: -39.5 kcal/mol | Tm [2]: 49.9 °C

GCAGGCGAAAGCCGATGC ((((((....)))..)))
folding enthalpy [1]: -13.3 kcal/mol | Tm [2]: 53.9 °C

GCAGGCGAAAGCCGGTGC ((((((....)))..)))
folding enthalpy [1]: -14.5 kcal/mol | Tm [2]: 53.8 °C

GCAGGCGGAAACACCTGC (((((.(....).)))))
folding enthalpy [1]: -48.9 kcal/mol | Tm [2]: 54.1 °C

GCAGGCGGAAACGCCCGC ((.((((....)))).))
folding enthalpy [1]: -15.8 kcal/mol | Tm [2]: 59.3 °C

GCAGGCGGAAACGCCTAC (.(((((....))))).)
folding enthalpy [1]: -9.53 kcal/mol | Tm [2]: 43.9 °C

GCAGGCGGAAACGCTTGC (((.(((....))).)))
folding enthalpy [1]: -38.5 kcal/mol | Tm [2]: 62.1 °C

GCAGGCTCGAAAGAGTGC (((..(((....))))))
folding enthalpy [1]: -19.8 kcal/mol | Tm [2]: 36.6 °C

GCAGGGCGAAAGCACCGC ((.(.((....)).).))
folding enthalpy [1]: -16 kcal/mol | Tm [2]: 57.7 °C

GCAGGGCGAAAGCCTGGC ((..(((....)))..))
folding enthalpy [1]: -20.2 kcal/mol | Tm [2]: 59.8 °C

GCAGGGCGAAAGCGGTGC (((..((....))..)))
folding enthalpy [1]: -21.4 kcal/mol | Tm [2]: 52.8 °C

GCAGGGCGAAAGCGTTGC (((..((....))..)))
folding enthalpy [1]: -19.1 kcal/mol | Tm [2]: 54.1 °C

GCAGGGCGAAAGCTTTGC (((..((....))..)))
folding enthalpy [1]: -19.8 kcal/mol | Tm [2]: 50.7 °C

GCAGGGGGAAACCCCCGC ((.((((....)))).))
folding enthalpy [1]: -14.5 kcal/mol | Tm [2]: 61.6 °C
